ChEMBL document CHEMBL5724801, “EUbOPEN Chemogenomics Library - Multiplex” (2024)
“And” between values parts separate entries of the source, which are not always exact repeats. Identical values can stand only once.

Tested on: HEK-293T
Assay: Multiplex assay against HEK293T
Format: toxicity, cell-based
Settings: human
Outline: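 Compound was added to live cells that had been stained at seeding with Hoechst33342, BioTracker Green Microtubule Cytoskeleton Dye, MitoTracker Red and Annexin V Alexa Fluor 680, and imaging followed on a CQ1 microscope at 37°C and 5% CO2. CellPathfinder machine-learning gating divided cells into Hoechst high-intensity objects or normal cells, normal cells into healthy, pyknosed or fragmented nuclei, and pyknosed cells into mitotic or apoptotic. Tubulin, mitochondrial-mass and membrane-permeability phenotypes are per cents of healthy-nucleus cells.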

[1] = 12 h, 1 µM, compound concentration 1 uM
[2] = 12 h, 10 µM, compound concentration 10 uM
[3] = 24 h, 1 µM, compound concentration 1 uM
[4] = 24 h, 10 µM, compound concentration 10 uM
[5] = 48 h, 1 µM, compound concentration 1 uM
[6] = 48 h, 10 µM, compound concentration 10 uM

Cc1c(C(=O)NCCCN(C)C)sc2ncnc(Nc3ccc(F)cc3OC(C)CF)c12 (stereo unspecified)
Population Apoptotic (%) [1]: 8.15% and 7.44%
Population Fragmented Nuclei (%) [1]: 1.52% and 6.08%
Population Hoechst High Intensity Objects (%) [1]: 0%
Population Membrane Permeable-Phenotype (%) [1]: 0.79% and 5.56%
Population Mitochondria Different-Phenotype (%) [1]: 38.58% and 38.89%
Population Mitotic Cells (%) [1]: 91.85% and 92.56%
Population Normal (%) [1]: 100%
Population Pyknosed Nuclei (%) [1]: 34.18% and 81.76%
Total Cell Count [1]: 395 and 148
Population Apoptotic (%) [2]: 12.67% and 12.38%
Population Fragmented Nuclei (%) [2]: 1.93% and 0.83%
Population Healthy Nuclei (%) [2]: 25.6% and 12.4%
Population Hoechst High Intensity Objects (%) [2]: 0%
Population Mitotic Cells (%) [2]: 87.33% and 87.62%
Population Normal (%) [2]: 100%
Population Pyknosed Nuclei (%) [2]: 72.46% and 86.78%
Population Tubulin-Different-Phenotype (%) [2]: 81.13% and 53.33%
Total Cell Count [2]: 207 and 121
Population Apoptotic (%) [3]: 11.02% and 10.43%
Population Fragmented Nuclei (%) [3]: 2.43% and 2.58%
Population Hoechst High Intensity Objects (%) [3]: 0%
Population Membrane Permeable-Phenotype (%) [3]: 0.68% and 2.78%
Population Mitochondria Different-Phenotype (%) [3]: 18.96% and 11.11%
Population Mitotic Cells (%) [3]: 88.98% and 89.57%
Population Normal (%) [3]: 100%
Population Tubulin-Different-Phenotype (%) [3]: 36.57% and 13.89%
Population Apoptotic (%) [4]: 33.73% and 30.77%
Population Fragmented Nuclei (%) [4]: 1.65% and 0%
Population Healthy Nuclei (%) [4]: 29.75% and 17.27%
Population Hoechst High Intensity Objects (%) [4]: 0%
Population Membrane Permeable-Phenotype (%) [4]: 1.39% and 0%
Population Mitochondria Different-Phenotype (%) [4]: 69.44% and 26.32%
Population Mitotic Cells (%) [4]: 66.27% and 69.23%
Population Normal (%) [4]: 100%
Population Pyknosed Nuclei (%) [4]: 68.6% and 82.73%
Population Tubulin-Different-Phenotype (%) [4]: 80.56% and 73.68%
Total Cell Count [4]: 242 and 110
Population Apoptotic (%) [5]: 9.92% and 23.86%
Population Fragmented Nuclei (%) [5]: 3.85% and 2.43%
Population Healthy Nuclei (%) [5]: 86.64% and 54.85%
Population Hoechst High Intensity Objects (%) [5]: 0%
Population Membrane Permeable-Phenotype (%) [5]: 6.37% and 1.77%
Population Mitochondria Different-Phenotype (%) [5]: 17.27% and 49.56%
Population Mitotic Cells (%) [5]: 90.08% and 76.14%
Population Normal (%) [5]: 100%
Population Apoptotic (%) [6]: 42.07% and 65.33%
Population Fragmented Nuclei (%) [6]: 1.78% and 1.64%
Population Healthy Nuclei (%) [6]: 46.62% and 36.89%
Population Hoechst High Intensity Objects (%) [6]: 0.35% and 0.81%
Population Membrane Permeable-Phenotype (%) [6]: 1.53% and 0%
Population Mitochondria Different-Phenotype (%) [6]: 90.84% and 55.56%
Population Mitotic Cells (%) [6]: 57.93% and 34.67%
Population Normal (%) [6]: 99.65% and 99.19%
Population Pyknosed Nuclei (%) [6]: 51.6% and 61.48%
Population Tubulin-Different-Phenotype (%) [6]: 30.53% and 82.22%
Total Cell Count [6]: 282 and 123
